Experimental data published in ChEMBL document CHEMBL2010800, “Methoxychalcone inhibitors of androgen receptor translocation and function” (Bioorg Med Chem Lett, 2012).
Activity calls are given as the source filed them. The rule behind the calls is not given here.

Tests used:
[1] = molecular target: T1, Androgen receptor (Homo sapiens) (UniProt P10275); assay: Agonist activity at androgen receptor in human LNCAP cells assessed as potentiation of R1881-induced prostate specific antigen mRNA expression at 1 uM after 20 hrs by real time RT-PCR analysis; assay type: functional, cell-based
T1 sequence (whole entry): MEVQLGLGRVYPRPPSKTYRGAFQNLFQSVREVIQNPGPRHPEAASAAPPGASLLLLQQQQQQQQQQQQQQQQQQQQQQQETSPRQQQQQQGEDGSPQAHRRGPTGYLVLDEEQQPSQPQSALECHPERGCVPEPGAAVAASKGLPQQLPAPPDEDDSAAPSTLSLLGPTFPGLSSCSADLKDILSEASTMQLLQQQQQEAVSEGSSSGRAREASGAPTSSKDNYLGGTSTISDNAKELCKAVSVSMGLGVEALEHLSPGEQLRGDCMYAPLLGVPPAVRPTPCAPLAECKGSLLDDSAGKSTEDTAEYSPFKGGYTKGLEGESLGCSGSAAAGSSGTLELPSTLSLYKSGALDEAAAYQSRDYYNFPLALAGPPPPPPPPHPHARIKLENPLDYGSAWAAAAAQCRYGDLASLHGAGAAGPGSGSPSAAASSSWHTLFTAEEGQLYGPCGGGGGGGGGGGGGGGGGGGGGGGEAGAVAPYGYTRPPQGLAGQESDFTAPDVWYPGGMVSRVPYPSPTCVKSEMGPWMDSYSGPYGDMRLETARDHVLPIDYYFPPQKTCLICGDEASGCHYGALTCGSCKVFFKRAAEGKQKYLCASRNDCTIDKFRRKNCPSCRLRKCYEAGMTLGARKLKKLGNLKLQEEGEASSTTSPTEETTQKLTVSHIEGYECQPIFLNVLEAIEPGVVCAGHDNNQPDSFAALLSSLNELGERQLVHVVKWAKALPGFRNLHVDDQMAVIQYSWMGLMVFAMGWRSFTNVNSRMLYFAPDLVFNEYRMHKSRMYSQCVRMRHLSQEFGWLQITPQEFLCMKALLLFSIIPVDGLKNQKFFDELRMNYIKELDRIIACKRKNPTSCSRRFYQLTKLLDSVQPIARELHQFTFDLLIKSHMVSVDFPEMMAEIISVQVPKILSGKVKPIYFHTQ
Summary of the method: (§1)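 LNCaP cells were first kept 3 days in phenol red-free RPMI 1640 with 10% charcoal-stripped FBS and 1% antibiotic-antimycotic. They were then exposed for 20 hr to compound at 10, 5 or 1 μM together with 0.5 nM R1881. PSA and TMPRSS2 mRNA were quantified by real-time RT-PCR against DMSO-treated controls.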

[2] = molecular target: T1, Androgen receptor (Homo sapiens); assay: Antagonist activity at androgen receptor in human LNCAP cells assessed as inhibition of R1881-induced prostate specific antigen mRNA expression after 20 hrs by real time RT-PCR analysis relative to control; assay type: functional, cell-based; summary of the method: as §1
[3] = molecular target: T1, Androgen receptor (Homo sapiens); assay: Antagonist activity at androgen receptor in human LNCAP cells assessed as inhibition of R1881-induced transmembrane protease serine 2 mRNA expression after 20 hrs by real time RT-PCR analysis; assay type: functional, cell-based; summary of the method: as §1
[4] = molecular target: T1, Androgen receptor (Homo sapiens); assay: Agonist activity at androgen receptor in human LNCAP cells assessed as potentiation of R1881-induced transmembrane protease serine 2 mRNA expression at 1 uM after 20 hrs by real time RT-PCR analysis; assay type: functional, cell-based; summary of the method: as §1
[5] = molecular target: T1, Androgen receptor (Homo sapiens); assay: Antagonist activity at androgen receptor in human LNCAP cells assessed as decrease in prostate specific antigen mRNA level at 2.5 uM after 20 hrs by real time RT-PCR analysis; assay type: functional, cell-based
Summary of the method: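 LNCaP prostate cancer cells (AR carries T877A ligand-binding-domain mutation) exposed to compound at 2.5 μM for 20 hr; PSA mRNA quantified by real-time RT-PCR and expressed relative to DMSO-treated control cells set to 1; mean values, n = 3.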

[6] = molecular target: T1, Androgen receptor (Homo sapiens); conditions: LNCaP, 10 uM
[7] = molecular target: T1, Androgen receptor (Homo sapiens); conditions: LNCaP, 10 uM; remark: listed apart in the source
[8] = molecular target: T1, Androgen receptor (Homo sapiens); conditions: LNCaP, 10 uM; remark: listed apart in the source
[9] = molecular target: T2, Androgen receptor (Homo sapiens, UniProt P10275); assay: Antagonist activity at androgen receptor in human LNCAP cells assessed as decrease in transmembrane protease serine 2 mRNA level after 20 hrs by real time RT-PCR analysis
T2 sequence (P10275 whole entry): T1 sequence (whole entry)

[10] = molecular target: T1, Androgen receptor (Homo sapiens); conditions: LNCaP, 10 uM; remark: listed apart in the source
[11] = molecular target: T2, Androgen receptor; assay: Antagonist activity at androgen receptor in human LNCAP cells assessed as decrease in prostate specific antigen mRNA level after 20 hrs by real time RT-PCR analysis
[12] = molecular target: T1, Androgen receptor (Homo sapiens); conditions: LNCaP, 10 uM; remark: listed apart in the source
[13] = tested on: LNCaP; assay: Cytotoxicity against human LNCAP cells after 3 days; assay type: functional, cell-based; conditions: 72 h

Row | Structure (SMILES) | inhibition [2] | inhibition [3] | inhibition [5] [%] | also measured
1 | COc1ccc(C(=O)/C=C/c2cccc([N+](=O)[O-])c2)c(OC)c1OC | Dose-dependent effect | Dose-dependent effect | 84 | Activity [1]: Active; Activity [4]: Active
2 | COc1ccc(C(=O)/C=C/c2cccc(C(F)(F)F)c2)c(OC)c1OC |  |  | 81 | 
3 | COc1ccccc1C(=O)/C=C/c1ccccc1 |  |  | 63 | 
4 | COc1ccccc1C(=O)/C=C/c1ccccc1C(F)(F)F |  |  | 94 | 
5 | COc1ccc(OC)c(C(=O)/C=C/c2ccc(C#N)cc2)c1 |  |  | 82 | 
6 | COc1ccccc1C(=O)/C=C/c1ccccc1[N+](=O)[O-] | Dose-dependent effect | Dose-dependent effect | 94 | inhibition [6]: Active; inhibition [7]: Active; inhibition [8]: Dose-dependent effect; IC50 [9]: 750 nM; inhibition [10]: 89%; IC50 [11]: 600 nM; inhibition [12]: 99%; IC50 [13]: 3400 nM
7 | COc1ccc(C(=O)/C=C/c2ccc(C#N)cc2)cc1OC | Dose-dependent effect | Dose-dependent effect | 85 | 
8 | COc1cccc(OC)c1C(=O)/C=C/c1ccccc1C(F)(F)F |  |  | 87 | 

More lines, main results first:

Row | inhibition [2] | inhibition [3] | inhibition [5] [%] | Structure (SMILES) | also measured
9 | Dose-dependent effect | Dose-dependent effect |  | COc1ccc(C(=O)/C=C/c2ccc([N+](=O)[O-])cc2)cc1OC | 
10 |  |  | 81 | COc1cccc(OC)c1C(=O)/C=C/c1ccc([N+](=O)[O-])cc1[N+](=O)[O-] | 
11 |  |  | 90 | COc1cccc(OC)c1C(=O)/C=C/c1ccc([N+](=O)[O-])cc1 | 
12 |  |  | 85 | COc1cccc(OC)c1C(=O)/C=C/c1cccc([N+](=O)[O-])c1 | 
13 | Dose-dependent effect | Dose-dependent effect | 84 | COc1ccc(C(=O)/C=C/c2ccc([N+](=O)[O-])cc2)c(OC)c1OC | 
